ChEMBL document CHEMBL4316619 (Bioorg Med Chem Lett, 2019)
Calls of active or inactive are those of the source. The rule behind the calls is not given here.

What was measured:
[1] = Drug level in C57BL/6 mouse plasma at 30 mg/kg, ip measured at 0.25 hrs; assay type: ADME, organism-based
Outline: (§1)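 Male C57BL/6 mice, single intraperitoneal 30 mg/kg dose, N=3. Plasma, liver and lung concentrations followed over time to give concentration-time profiles, from which Tmax, Cmax, terminal t1/2, AUClast and AUCINF were derived.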

Influenza A virus [2] = assay: Effect on NS1 protein expression in Influenza A virus A/PR/8/34 (H1N1) infected in MDCK cells at 20 uM by Western blot analysis; assay type: functional, organism-based; details: A/Puerto Rico/8/1934(H1N1)
Outline: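 MDCK cells, uninfected or infected with A/PR/8/34, treated with DMSO or compound at 20 μM. NS1 protein detected by Western blot, with α-tubulin as loading control.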

[3] = Drug level in C57BL/6 mouse plasma at 30 mg/kg, ip measured at 12 hrs; assay type: ADME, organism-based; outline: as §1
Influenza A virus [4] = assay: Antiviral activity against Influenza A virus (A/California/7/2009(H1N1)) infected in MDCK cells assessed as reduction in virus-induced cytopathic effect measured on day 5 by Celltiter-Glo luminescence assay; assay type: functional, organism-based; details: 120 h
Outline: (§2)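 MDCK cells were infected with seasonal influenza A strains through NIAID resources and scored for protection from virus-induced cell death. Compounds were tested at four concentrations (0.8, 4, 20, 100 μM). EC50/EC90 (reduction of viral cell death) and CC50 (reduction of cell viability) were derived in μM, and SI50 = CC50/EC50.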

[5] = Drug level in C57BL/6 mouse lung at 30 mg/kg, ip measured at 2 hrs; assay type: ADME, organism-based; details: in vivo
Outline: (§3)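 Male C57BL/6 mice received a single intraperitoneal dose of 30 mg/kg (N=3). Compound concentrations were followed over time in plasma, liver and lung. Tmax, Cmax, terminal t1/2, AUClast and AUCINF were derived from the mean concentration-time profiles.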

[6] = target: Non-structural protein 1 (Influenza A virus (strain A/Puerto Rico/8/1934 H1N1)) (UniProt P03496); assay: Inhibition of NS1 in Influenza A virus A/PR/8/34 (H1N1) infected in MDCK cells assessed as restoration of protein-induced reduction in IFN-beta mRNA expression at 20 uM measured after 6 hrs by RT-PCR analysis; assay type: cell-based; details: Influenza A virus (A/Puerto Rico/8/1934(H1N1))
Outline: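 MDCK cells infected with A/PR/8/34 at MOI 2 and incubated 6 h with compound at 20 μM. Cells harvested; IFN-β and β-actin mRNA detected by RT-PCR. Poly(I:C) lane serves as positive control for IFN-β induction.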

[7] = Terminal half life in C57BL/6 mouse plasma at 30 mg/kg, ip; assay type: ADME, organism-based; details: mouse, in vivo; outline: as §1
[8] = Terminal half life in C57BL/6 mouse lung at 30 mg/kg, ip; assay type: ADME, organism-based; details: read-out: beta t1/2 (converted); outline: as §1
[9] = Drug level in C57BL/6 mouse liver at 30 mg/kg, ip measured at 0.25 hrs; assay type: ADME, organism-based; details: in vivo; outline: as §3
[10] = Drug level in C57BL/6 mouse lung at 30 mg/kg, ip measured at 0.25 hrs; assay type: ADME, organism-based; details: in vivo; outline: as §3
[11] = Tmax in C57BL/6 mouse plasma at 30 mg/kg, ip; assay type: ADME, organism-based; details: mouse, in vivo; outline: as §1
[12] = Drug level in C57BL/6 mouse plasma at 30 mg/kg, ip measured at 8 hrs; assay type: ADME, organism-based; outline: as §1
[13] = Drug level in C57BL/6 mouse plasma at 30 mg/kg, ip measured at 2 hrs; assay type: ADME, organism-based; outline: as §1
[14] = Drug level in C57BL/6 mouse liver at 30 mg/kg, ip measured at 8 hrs; assay type: ADME, organism-based; details: in vivo; outline: as §3
Influenza B virus = assay: Antiviral activity against Influenza B virus (B/Brisbane/60/2008) infected in MDCK cells assessed as reduction in virus-induced cytopathic effect measured on day 5 by Celltiter-Glo luminescence assay; assay type: functional, organism-based
[15] = Drug level in C57BL/6 mouse liver at 30 mg/kg, ip measured at 24 hrs; assay type: ADME, organism-based; details: in vivo; outline: as §3
[16] = Toxicity in C57BL/6 mouse assessed as effect on liver at 30 mg/kg, ip; assay type: organism-based; details: in vivo
[17] = Drug level in C57BL/6 mouse plasma at 30 mg/kg, ip measured at 3 hrs; assay type: ADME, organism-based; outline: as §1
[18] = Toxicity in C57BL/6 mouse assessed as effect on lungs at 30 mg/kg, ip; assay type: organism-based; details: in vivo
[19] = Drug level in C57BL/6 mouse plasma at 30 mg/kg, ip measured at 1 hrs; assay type: ADME, organism-based; outline: as §1
Influenza A virus H3N2 = assay: Antiviral activity against Influenza A virus (A/Brisbane/10/2007(H3N2)) infected in MDCK cells assessed as reduction in virus-induced cytopathic effect measured on day 5 by Celltiter-Glo luminescence assay; assay type: functional, organism-based; details: 120 h; outline: as §2
[20] = Drug level in C57BL/6 mouse lung at 30 mg/kg, ip measured at 3 hrs; assay type: ADME, organism-based; details: in vivo; outline: as §3
[21] = Stability of the compound in mouse liver microsomes assessed as parent compound remaining measured after 30 mins; assay type: ADME, Microsome; details: read-out: Stability
Outline: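 Mouse liver microsomes; percent parent compound remaining measured at 0, 15 and 30 min.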

[22] = Cmax in C57BL/6 mouse lung at 30 mg/kg, ip; assay type: ADME, organism-based; set-up: dose 30 mg/kg, route intraperitoneal; outline: as §3
[23] = Apparent permeability across apical to basolateral side in human Caco2 cells measured after 2 hrs in presence of 3% BSA; assay type: ADME, cell-based; details: caco-2, 2 h
Outline: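 Permeability was measured across Caco-2 monolayers in both directions, apical to basolateral and basolateral to apical. […] Runs were done with and without 3% BSA, and mass recovery (%) was reported for each direction. Efflux ratio = Papp B→A / Papp A→B.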

[24] = target: Non-structural protein 1 (Influenza A virus (strain A/Puerto Rico/8/1934 H1N1)) (UniProt P03496); assay: Inhibition of Influenza A virus A/PR/8/34 (H1N1) NS1 expressed in 293 cells assessed as increase in poly(I:C)-induced IFN-beta reporter activity treated 16 hrs […] measured after 24 hrs by luciferase reporter gene assay; assay type: cell-based; details: Influenza A virus (A/Puerto Rico/8/1934(H1N1))
Outline: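 293 cells co-transfected with a human IFN-β promoter-driven firefly luciferase reporter and NS1 expression constructs. At 16 h post-transfection, poly(I:C) 50 μg/mL plus compound (20 μM) or 1% DMSO added for a further 24 h; luciferase read by luminometer. Untransfected cells serve as baseline.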

[25] = Drug level in C57BL/6 mouse lung at 30 mg/kg, ip measured at 0.5 hrs; assay type: ADME, organism-based; details: in vivo; outline: as §3
[26] = Drug level in C57BL/6 mouse plasma at 30 mg/kg, ip measured at 0.083 hrs; assay type: ADME, organism-based; outline: as §3
[27] = AUC (infinity) in C57BL/6 mouse liver at 30 mg/kg, ip; assay type: ADME, organism-based; set-up: dose 30 mg/kg, time infinity, route intraperitoneal; outline: as §3
[28] = Drug level in C57BL/6 mouse plasma at 30 mg/kg, ip measured at 0.5 hrs; assay type: ADME, organism-based; outline: as §1
[29] = Drug level in C57BL/6 mouse liver at 30 mg/kg, ip measured at 2 hrs; assay type: ADME, organism-based; details: in vivo; outline: as §3
MDCK = assay: Cytotoxicity against MDCK cells assessed as reduction in cell viability measured after 48 hrs by CellTiter Glo assay; assay type: cell-based, Canis lupus familiaris; details: dog
Outline: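 MDCK cells were incubated with compound under the conditions of the 48 h replication assay. Cytotoxicity was read with the CellTiter-Glo ATP viability assay. Follow-up viability testing used 5, 10, 50 and 100 μM.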

[30] = Cytotoxicity against MDCK cells assessed as reduction in cell viability measured on day 5 by Celltiter-Glo luminescence assay; assay type: cell-based, Canis lupus familiaris; details: dog, MDCK cells; outline: as §2

Chain of Non-structural protein 1 (Influenza A virus (strain A/Puerto Rico/8/1934 H1N1)) (P03496 whole entry): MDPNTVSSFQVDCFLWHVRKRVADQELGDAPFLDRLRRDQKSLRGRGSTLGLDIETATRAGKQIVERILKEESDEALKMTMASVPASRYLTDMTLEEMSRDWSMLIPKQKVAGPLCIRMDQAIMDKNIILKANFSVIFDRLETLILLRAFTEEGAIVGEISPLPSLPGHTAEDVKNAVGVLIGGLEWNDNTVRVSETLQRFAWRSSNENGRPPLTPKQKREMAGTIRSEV

With `COc1cc(-c2ccnc3c2c(C)nn3-c2ccc(C(F)(F)F)cc2)ccc1O` the concentration at 0.25 h [1] was 6100 nM, the Activity (Influenza A virus [2]) was “inactive” and the concentration at 12 h [3] was 209 nM. For the same compound, the EC50 (Influenza A virus [4]) was 0.7 µM, the EC90 (Influenza A virus [4]) was over 50 µM and the Drug uptake [5] was 16568 nmol/kg. For the same compound, the inhibition [6] was “Active”, the “beta t1/2” value [7] was 4.6 h and the half-life [8] was 4.5 h. It also gave a Drug uptake [9] of 124197 nmol/kg, a Drug uptake [10] of 46490 nmol/kg and a Tmax [11] of 0.25 h. For the same compound, the concentration at 8 h [12] was 555 nM, the concentration at 2 h [13] was 2530 nM and the Drug uptake [14] was 5058 nmol/kg. For the same compound, the Activity (Influenza B virus) was “inactive”, the Drug uptake [15] was 224 nmol/kg and the Activity [16] was “Non-Toxic”. For the same compound, the concentration at 3 h [17] was 1730 nM, the Activity [18] was “Non-Toxic” and the concentration at 1 h [19] was 5120 nM. For the same compound, the EC50 (Influenza A virus H3N2) was 17 µM, the EC90 (Influenza A virus H3N2) was over 50 µM and the Drug uptake [20] was 10951 nmol/kg. The remaining at 0.5 h [21] was 45%, the Cmax [22] was 18600 ng/mL and the Papp [23] was 0.22 ×10⁻⁶ cm/s. The inhibition [24] was “Active”, the Drug uptake [25] was 36057 nmol/kg and the concentration at 0.083 h [26] was 2950 nM. The AUC(0-inf) [27] was 80300 ng·h/mL, the concentration at 0.5 h [28] was 5760 nM and the Drug uptake [29] was 18413 nmol/kg. The Activity (MDCK) was “Non-Toxic” and the CC50 at 5 day [30] was 19.8 to 27.8 µM.
